Measured values published in PMC9137328 (Bioorganic chemistry, 2020).
pEC50, pIC50: −log10 of the molar value. “Also recorded” adds a separate entry of the source. Read-outs that look alike come from different tables or passages of the source. One block for each compound: values may come before it.

Experiments:
[1] = target: T1, ERRγ (Homo sapiens, UniProt P62508); assay: Cell-based; conditions: for ERRγ activity (in words): HEK293 co-transfection luciferase
T1 sequence (P62508 1-458): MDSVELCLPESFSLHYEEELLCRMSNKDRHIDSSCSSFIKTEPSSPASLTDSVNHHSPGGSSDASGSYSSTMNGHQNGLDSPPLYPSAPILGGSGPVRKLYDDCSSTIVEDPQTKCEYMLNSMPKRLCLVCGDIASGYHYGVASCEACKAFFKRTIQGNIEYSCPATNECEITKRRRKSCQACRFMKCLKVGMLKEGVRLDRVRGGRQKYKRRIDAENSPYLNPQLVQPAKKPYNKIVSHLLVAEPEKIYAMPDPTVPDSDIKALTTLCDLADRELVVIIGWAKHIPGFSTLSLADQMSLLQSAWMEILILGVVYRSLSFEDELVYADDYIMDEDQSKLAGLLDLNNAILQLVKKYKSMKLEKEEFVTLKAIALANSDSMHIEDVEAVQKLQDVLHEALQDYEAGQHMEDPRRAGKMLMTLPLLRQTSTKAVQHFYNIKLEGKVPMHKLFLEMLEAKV

[2] = target: T2, ERRα (Homo sapiens, UniProt P11474); assay: Cell-based; conditions: for ERRα activity (in words): HEK293 co-transfection luciferase
T2 sequence (P11474 1-423): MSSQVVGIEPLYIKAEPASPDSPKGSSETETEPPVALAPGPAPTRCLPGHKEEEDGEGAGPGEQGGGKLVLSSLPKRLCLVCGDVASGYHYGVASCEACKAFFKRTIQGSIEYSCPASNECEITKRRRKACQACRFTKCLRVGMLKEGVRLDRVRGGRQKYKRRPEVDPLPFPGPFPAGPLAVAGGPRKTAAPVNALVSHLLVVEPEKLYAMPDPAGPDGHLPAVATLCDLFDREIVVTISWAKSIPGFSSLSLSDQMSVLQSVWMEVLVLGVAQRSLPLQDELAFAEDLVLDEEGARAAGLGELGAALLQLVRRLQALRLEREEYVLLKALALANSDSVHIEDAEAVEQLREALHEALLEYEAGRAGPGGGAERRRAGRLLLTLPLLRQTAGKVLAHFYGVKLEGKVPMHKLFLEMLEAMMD

[3] = test system: ERR target genes PGC-1α, PGC-1β, CPT1α and PDK4; assay: Gene expression; assay type: cell-based, mouse; conditions: C2C12 cells, 1 μM of tested compounds, 24 h
Method in brief: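 Confluent C2C12 myoblasts (DMEM, 10% FBS, 1% L-glutamine; 2.5 million cells per well) were treated 24 h with test compound in DMSO or with DMSO vehicle, in triplicate groups. Total RNA was column-extracted and 1 μg was reverse-transcribed. Transcripts were quantified by SYBR qPCR, with samples run in duplicate. Relative expression was calculated by ΔΔCt against 36b4 as the reference gene.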

[4] = test system: C2C12 cells; assay: Cell viability assay, FITC Annexin V/PI flow cytometry; assay type: cell-based; conditions: 1 and 10 μM, 24 h
Method in brief: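 C2C12 mouse myoblasts were kept in DMEM with 10% FBS and 1% L-glutamine. They were seeded at 2.5 million cells per well and grown 24 h to confluence. Cells were exposed 24 h to test compound in DMSO at 1 or 10 μM, with a DMSO-only control, in triplicate. Harvested cells were stained with FITC-Annexin V and propidium iodide and analysed by flow cytometry for live/dead cells.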

[5] = target: T3, ERRβ (Homo sapiens, UniProt O95718); assay: Cell-based co-transfection ERR responsive luciferase reporter assay, ERRβ
T3 sequence (O95718 1-433): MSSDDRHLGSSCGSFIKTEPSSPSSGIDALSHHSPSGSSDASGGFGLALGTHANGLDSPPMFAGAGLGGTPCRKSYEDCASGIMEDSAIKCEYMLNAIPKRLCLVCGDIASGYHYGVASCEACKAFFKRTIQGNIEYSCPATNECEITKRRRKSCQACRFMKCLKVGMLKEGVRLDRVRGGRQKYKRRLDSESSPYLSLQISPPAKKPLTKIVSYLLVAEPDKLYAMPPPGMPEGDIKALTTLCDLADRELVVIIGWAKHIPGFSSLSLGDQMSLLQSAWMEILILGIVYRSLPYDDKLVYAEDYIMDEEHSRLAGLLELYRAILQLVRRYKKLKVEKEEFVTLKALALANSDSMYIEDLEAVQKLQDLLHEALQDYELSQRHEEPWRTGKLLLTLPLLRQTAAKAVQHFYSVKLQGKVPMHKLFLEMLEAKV

[6] = target: T3, ERRβ; conditions: cited from earlier work
[7] = target: T1, ERRγ; conditions: cited from earlier work
[8] = target: T2, ERRα; conditions: cited from earlier work

SMILES: O=C(NN=Cc1ccccc1)c1ccccc1 [Compound 10]
- ERRγ activity (in words) [1]: complete loss of activity; also recorded: completely inactive
- ERRα activity (in words) [2]: complete loss of activity; also recorded: completely inactive

SMILES: O=C(NN=Cc1ccccc1)c1ccccc1O [Compound 19]
- ERRγ activity (in words) [1]: moderately potent
- ERRα activity (in words) [2]: moderately potent

SMILES: O=C(NN=Cc1ccccc1)c1ccc(Br)cc1 [Compound 21]
- ERRγ activity (in words) [1]: moderate ERRγ activity; also recorded: very weak
- ERRα activity (in words) [2]: completely lost ERRα activity; also recorded: inactive

SMILES: Cc1ccccc1C(=O)NN=Cc1ccccc1 [Compound 23]
- ERRα activity (in words) [2]: no activity

SMILES: Cc1ccc(C(=O)N/N=C/c2ccccc2)cc1 [Compound 24, (E)-N’-Benzylidene-4-methylbenzohydrazide]
- Cell viability / signs of toxicity [4]: No signs of toxicity; also recorded: did not show signs of toxicity
- pEC50 [5]: 6.79
- PDK4 transcription [3]: potently upregulated
- mRNA levels of PGC-1α [3]: increase the mRNA levels
- mRNA levels of PGC-1β [3]: increase the mRNA levels

SMILES: O=C(N/N=C/c1ccccc1O)c1ccccc1O [Compound 27, (E)-2-Hydroxy-N’-(2-hydroxybenzylidene)benzohydrazide]
- Cell viability / signs of toxicity [4]: No signs of toxicity; also recorded: did not show signs of toxicity
- pEC50 [1]: 5.78
- pEC50 [5]: 6.11
- pEC50 [2]: 6.42
- activity toward ERRα, folds higher than ERRβ ([2]; from EC50 values): ≈ 2 folds
- selectivity toward ERRα over ERRγ ([2]; from EC50 values): > 4 fold

SMILES: Cc1ccccc1C(=O)N/N=C/c1ccccc1O [Compound 29, (E)-N’-(2-Hydroxybenzylidene)-2-methylbenzohydrazide]
- Cell viability / signs of toxicity [4]: No signs of toxicity; also recorded: did not show signs of toxicity
- pEC50 [1]: 6.60
- pEC50 [5]: 6.23
- pEC50 [2]: 6.34

SMILES: COc1ccc(/C=N/NC(=O)c2ccc(Br)cc2)cc1 [Compound 35, (E)-4-Bromo-N’-(4-methoxybenzylidene)benzohydrazide]
- pEC50 [1]: 6.40
- PDK4 transcription [3]: potently upregulated
- mRNA levels of PGC-1α [3]: increased the mRNA levels
- pEC50 [2]: 6.27

SMILES: O=C(N/N=C/c1ccccc1O)c1ccccc1O [Compound 36]
- ERRγ activity (in words) [1]: inactive

SMILES: O=C(N/N=C/c1ccccc1[N+](=O)[O-])c1ccc([N+](=O)[O-])cc1 [Compound 38, (E)-4-Nitro-N’-(2-nitrobenzylidene)benzohydrazide]
- pEC50 [1]: 6.59
- pEC50 [2]: 6.19
- fold decrease in potency against ERRα ([2]; compared to 16): ≈ 1.5 fold

SMILES: O=C(N/N=C/c1cccs1)c1ccccc1 [Compound 42, (E)-N’-(Thiophen-2-ylmethylene)benzohydrazide]
- Cell viability / signs of toxicity [4]: No signs of toxicity; also recorded: did not show signs of toxicity
- ERRγ activity (in words) [1]: weak agonistic effect
- pEC50 [5]: 5.92
- activity toward ERRβ, folds higher than ERRα ([5]; from EC50 values): 1.8 folds
- PDK4 transcription [3]: potently upregulated
- mRNA levels of PGC-1α [3]: increase the mRNA levels
- mRNA levels of PGC-1β [3]: increase the mRNA levels
- ERRα activity (in words) [2]: weak agonistic effect

SMILES: O=C(NN=Cc1ccnc2ccccc12)c1ccccc1 [Compound 46, quinolin-4-ylmethylene benzohydrazide]
- pIC50 [2]: 5.34

SMILES: CC(C)c1ccc(/C=N/NC(=O)c2ccc(O)cc2)cc1 [GSK4716 (6)]
- reported activity on ERRβ [6]: agonist
- reported activity on ERRγ [7]: agonist
- reported activity on ERRα [8]: no observed activity
- pEC50 ([5]; read-out: ERRβ EC50, agonism, co-transfection luciferase reporter): 6.55
- ERRα activity (in words) [2]: very weak activity

Continued, in another order:

- ERRγ activity (in words) [1]: activity was regained
SMILES: CN(C)c1ccc(C=NNC(=O)c2ccccc2)cc1 [Compound 11]
- ERRα activity (in words) [2]: no ERRα activity; also recorded: inactive

- ERRγ activity (in words) [1]: completely inactive
- ERRα activity (in words) [2]: completely inactive
SMILES: O=C(NN=Cc1ccccc1O)c1ccccc1 [Compound 13]

- selectivity toward ERRγ over ERRα ([1]; from EC50 values): 1.6 fold
- fold more potent toward ERRα than 14 ([2]; compared to 14): ≈ 17 fold
- fold increase in potency toward ERRα compared to 15 ([2]; compared to 15): > 6 fold
SMILES: O=C(N/N=C/c1ccccc1[N+](=O)[O-])c1ccccc1 [Compound 16, (E)-N’-(2-Nitrobenzylidene)benzohydrazide]
- PDK4 transcription [3]: potently upregulated
- expression of CPT1α [3]: significantly increased the expression

- ERRγ activity (in words) [1]: weak activity
- ERRα activity (in words) [2]: weak activity
SMILES: O=C(NN=Cc1ccccc1O)c1ccc(Cl)cc1 [Compound 31]

- pEC50 [1]: 6.63
- pEC50 [5]: 6.91
- pEC50 [2]: 6.32
SMILES: Cc1ccc(C(=O)N/N=C/c2ccccc2O)cc1 [Compound 33, (E)-N’-(2-Hydroxybenzylidene)-4-methylbenzohydrazide]

- ERRγ activity (in words) [1]: completely inactive
- ERRα activity (in words) [2]: completely inactive
SMILES: O=C(N/N=C/c1ccccc1[N+](=O)[O-])c1ccccc1 [Compound 34]
